By Ki is commonly meant the dissociation constant of the complex between target and ligand, obtained from inhibition or displacement.

In assay [1] the test system is HepG2. Put plainly: Percent control of ATP levels in human hepatoma cell line, HepG2 at 1000 uM concentration. It is filed as functional. The essentials: (§1)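 Serum-starved HepG2 cells (grown to 80–90% confluence in DMEM/10% FCS, then overnight without serum) were exposed to vehicle or compound at the stated final concentration for 2.5 h. Cellular ATP was then measured as a toxicity check and expressed as % of vehicle control.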

Assay [2] relates to HepG2. Put plainly: Percent control of ATP levels in human hepatoma cell line, HepG2 at 100 uM concentration. The format is functional. In outline: as §1
The subject of assay [3] is HepG2. Nature of the assay: Percent reduction of cholesterol synthesis in human hepatoma cell line HepG2 at 1000 uM concentration. It is filed as functional. In outline: (§2)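 HepG2 cells were grown in DMEM with Hepes, bicarbonate, glutamine and 10% FCS to 80–90% confluence, then kept overnight serum-free. Vehicle or compound was added at the stated final concentration for 2.5 h. ³H2O (71 μCi/mmol) was present for the final 90 min. Synthesis rates came from ³H incorporated into cellular cholesterol or fatty acids, relative to vehicle control.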

Assay [4] relates to HepG2. Nature of the assay: Percent reduction of fatty acid synthesis in human hepatoma cell line HepG2 at 1000 uM concentration. It is filed as functional. In outline:
as §2

Assay [5] has as its system HepG2. Nature of the assay: Percent reduction of fatty acid synthesis in human hepatoma cell line HepG2 at 100 uM concentration. The format is functional. On the set-up: scale not given: the % may be the effect or the level left. The essentials:
as §2

The target of assay [6] is T1, ATP-citrate synthase (Rattus norvegicus, UniProt P16638).
T1 sequence (P16638 whole entry): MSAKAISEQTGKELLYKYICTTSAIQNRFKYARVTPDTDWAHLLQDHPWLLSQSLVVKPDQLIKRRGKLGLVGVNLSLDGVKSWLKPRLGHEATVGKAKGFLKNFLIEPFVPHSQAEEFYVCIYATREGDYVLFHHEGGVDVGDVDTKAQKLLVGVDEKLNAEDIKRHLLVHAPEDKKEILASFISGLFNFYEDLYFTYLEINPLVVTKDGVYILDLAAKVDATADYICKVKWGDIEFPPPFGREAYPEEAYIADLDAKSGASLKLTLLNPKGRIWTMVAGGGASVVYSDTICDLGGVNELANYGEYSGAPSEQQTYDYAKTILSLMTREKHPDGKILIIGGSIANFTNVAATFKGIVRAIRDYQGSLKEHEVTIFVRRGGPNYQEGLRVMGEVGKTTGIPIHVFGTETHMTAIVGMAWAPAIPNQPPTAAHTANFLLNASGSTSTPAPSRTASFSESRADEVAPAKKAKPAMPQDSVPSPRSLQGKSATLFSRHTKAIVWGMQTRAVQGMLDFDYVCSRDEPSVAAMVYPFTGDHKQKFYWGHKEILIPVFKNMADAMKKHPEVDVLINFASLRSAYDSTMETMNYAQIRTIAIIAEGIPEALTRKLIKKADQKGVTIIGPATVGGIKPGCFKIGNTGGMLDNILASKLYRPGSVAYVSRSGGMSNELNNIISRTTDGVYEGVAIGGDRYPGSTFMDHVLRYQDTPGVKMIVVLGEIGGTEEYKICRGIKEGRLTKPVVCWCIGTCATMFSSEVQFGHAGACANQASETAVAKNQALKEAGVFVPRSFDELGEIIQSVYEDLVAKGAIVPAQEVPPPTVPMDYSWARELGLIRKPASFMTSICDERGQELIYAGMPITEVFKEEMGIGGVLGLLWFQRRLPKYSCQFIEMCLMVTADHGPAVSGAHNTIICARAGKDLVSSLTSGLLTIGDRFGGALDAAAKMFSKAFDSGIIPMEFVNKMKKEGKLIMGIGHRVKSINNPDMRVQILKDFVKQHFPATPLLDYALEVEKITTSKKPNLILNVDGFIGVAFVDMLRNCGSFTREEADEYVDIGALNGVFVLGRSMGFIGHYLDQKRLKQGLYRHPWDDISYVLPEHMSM
Put plainly: Inhibition of recombinant ATP-Citrate Lyase activity as […] dehydrogenase catalyzed reduction of oxaloacetate by NADH. The conditions noted are these: in the assay text read “purified rat ATP-Citrate Lyase” for “recombinant ATP-Citrate Lyase”. The essentials:
(§3)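 Purified rat ACL or recombinant human ACL was assayed by coupling oxaloacetate formation to malate dehydrogenase reduction with NADH. Buffer: Tris 100 mM pH 8.0, MgCl2 10 mM, KCl 10 mM, DTT 10 mM, plus ATP and NADH. CoA was 200 μM, and citrate was added to 100 μM (its Km) to start the reaction. A340 decrease was followed over 20 min. Ki came from fitting v = Vmax/(2 + [I]/Ki), assuming citrate-competitive inhibition.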

Assay [7] relates to HepG2. Nature of the assay: Percent reduction of fatty acid synthesis in human hepatoma cell line HepG2 at 20 uM concentration. It is filed as functional. On the set-up: scale not given: the % may be the effect or the level left. The essentials: as §2
For assay [8], the system named is HepG2. Nature of the assay: Percent control of ATP levels in human hepatoma cell line HepG2 at […] uM concentration. The format is functional.
Assay [9] deals with HepG2. Nature of the assay: Percent control of ATP levels in human hepatoma cell line HepG2 at 20 uM concentration. It is filed as functional. The essentials:
as §1

In assay [10] the test system is HepG2. Nature of the assay: Percent reduction of cholesterol synthesis in human hepatoma cell line HepG2 at 20 uM concentration. Details: scale not given: the % may be the effect or the level left. The format is functional. The essentials:
as §2

The subject of assay [11] is HepG2. Put plainly: Percent control of ATP levels in human hepatoma cell line HepG2 at 100 uM concentration. It is filed as functional. In outline: as §1
Assay [12] deals with HepG2. Put plainly: Percent control of ATP levels in human hepatoma cell line HepG2 at 10 uM concentration. It is filed as functional. The essentials:
as §1

The test system of assay [13] is HepG2. Nature of the assay: Percent control of ATP levels in human hepatoma cell line HepG2 at 30 uM concentration. The format is functional. In outline:
as §1

For assay [14], the system named is HepG2. Nature of the assay: Percent reduction of cholesterol synthesis in human hepatoma cell line HepG2 at 100 uM concentration. The format is functional. Details: scale not given: the % may be the effect or the level left. In outline:
as §2

The target of assay [15] is T2, ATP-citrate synthase (Homo sapiens, UniProt P53396).
T2 sequence (P53396 whole entry): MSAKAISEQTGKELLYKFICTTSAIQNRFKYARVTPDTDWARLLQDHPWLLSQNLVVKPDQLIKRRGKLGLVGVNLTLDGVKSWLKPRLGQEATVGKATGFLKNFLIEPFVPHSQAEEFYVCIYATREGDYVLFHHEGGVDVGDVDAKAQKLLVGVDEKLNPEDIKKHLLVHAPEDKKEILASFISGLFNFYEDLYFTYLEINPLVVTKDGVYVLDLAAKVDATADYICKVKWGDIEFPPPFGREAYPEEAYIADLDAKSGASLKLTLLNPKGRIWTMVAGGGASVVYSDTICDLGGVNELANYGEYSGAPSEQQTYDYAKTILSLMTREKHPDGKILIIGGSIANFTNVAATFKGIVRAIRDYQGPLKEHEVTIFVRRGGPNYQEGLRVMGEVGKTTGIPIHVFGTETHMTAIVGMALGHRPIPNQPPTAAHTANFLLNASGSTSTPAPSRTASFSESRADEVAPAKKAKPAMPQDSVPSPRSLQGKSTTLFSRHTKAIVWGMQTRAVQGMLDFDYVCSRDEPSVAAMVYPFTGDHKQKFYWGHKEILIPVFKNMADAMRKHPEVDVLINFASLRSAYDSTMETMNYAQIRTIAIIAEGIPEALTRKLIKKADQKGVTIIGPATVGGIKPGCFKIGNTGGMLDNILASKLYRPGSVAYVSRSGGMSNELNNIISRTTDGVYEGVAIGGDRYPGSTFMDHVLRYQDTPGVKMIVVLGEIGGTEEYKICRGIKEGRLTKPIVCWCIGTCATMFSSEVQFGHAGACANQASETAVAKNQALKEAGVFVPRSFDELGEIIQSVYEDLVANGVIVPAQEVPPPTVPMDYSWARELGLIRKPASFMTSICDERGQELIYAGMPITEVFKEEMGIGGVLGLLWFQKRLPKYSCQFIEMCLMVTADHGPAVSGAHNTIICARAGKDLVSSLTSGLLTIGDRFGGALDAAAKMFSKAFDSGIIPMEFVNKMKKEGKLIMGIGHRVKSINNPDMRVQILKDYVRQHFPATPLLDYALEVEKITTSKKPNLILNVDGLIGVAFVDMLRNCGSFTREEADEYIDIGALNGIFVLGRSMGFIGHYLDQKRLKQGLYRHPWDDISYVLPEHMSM
Put plainly: Inhibitory activity against human recombinant ATP-Citrate Lyase was measured by the […] dehydrogenase catalyzed reduction of oxaloacetate by NADH. The essentials: as §3

Assay [16] has as its system HepG2. Nature of the assay: Percent reduction of fatty acid synthesis in human hepatoma cell line HepG2 at 300 uM concentration. Details: scale not given: the % may be the effect or the level left. The format is functional. In outline:
as §2

Assay [17] relates to HepG2. Put plainly: Percent control of ATP levels in human hepatoma cell line HepG2 at 1000 uM concentration. It is filed as functional. In outline:
as §1

In assay [18] the test system is HepG2. Nature of the assay: Percent reduction of cholesterol synthesis in human hepatoma cell line HepG2 at 300 uM concentration. The format is functional. On the set-up: scale not given: the % may be the effect or the level left. In outline:
as §2

The test system of assay [19] is HepG2. Nature of the assay: Percent reduction of cholesterol synthesis in human hepatoma cell line, HepG2 at 100 uM concentration. The format is functional. Details: scale not given: the % may be the effect or the level left. The essentials:
as §2

Assay [20] deals with HepG2. Nature of the assay: Percent control of ATP levels in human hepatoma cell line HepG2 at 300 uM concentration. The format is functional. The essentials: as §1
Assay [21] has as its system HepG2. Nature of the assay: Percent reduction of cholesterol synthesis in human hepatoma cell line HepG2 at 10 uM concentration. The format is functional. On the set-up: scale not given: the % may be the effect or the level left. In outline: as §2
The subject of assay [22] is HepG2. Put plainly: Percent reduction of fatty acid synthesis in human hepatoma cell line HepG2 at 10 uM concentration. It is filed as functional. On the set-up: scale not given: the % may be the effect or the level left. The essentials: as §2
The test system of assay [23] is HepG2. Put plainly: Percent reduction of fatty acid synthesis in human hepatoma cell line, HepG2 at 1000 uM concentration. It is filed as functional. Details: scale not given: the % may be the effect or the level left. In outline: as §2
The test system of assay [24] is HepG2. Nature of the assay: Percent reduction of cholesterol synthesis in human hepatoma cell line, HepG2 at 1000 uM concentration. The format is functional. Details: scale not given: the % may be the effect or the level left. In outline:
as §2

In the case of `CC(=O)OCOC(=O)CC(O)(CSCCCCCCc1ccc(Cl)cc1Cl)C(=O)OCOC(C)=O` (stereo unspecified), the values for the Control in [1], in assay [2] and in [5] were 60%, 111% and 100%, respectively. Besides, the “Cholesterol synthesis (% of vehicle control)” value in assay [3] came out at 13%. For the same molecule, the “Fatty acid synthesis (% of vehicle control)” value in assay [4] was found to be 16%.
Turning to `O=C(O)CC(O)(CSCCCCCc1ccc(Cl)cc1Cl)C(=O)O` (stereo unspecified), the Ki in [6] was 6.8 µM. For the same molecule, the Control in assay [7] is reported as 96%; in assay [8], 84%; in assay [9] it was 102%; in assay [10] it was 104%. Besides, in [3], the “Cholesterol synthesis (% of vehicle control)” value came to 14%. Moreover, in assay [4], the “Fatty acid synthesis (% of vehicle control)” value is 16%.
For the molecule `CCOC(=O)CC(O)(CSCCCCCCc1ccc(Cl)cc1Cl)C(=O)OCC` (stereo unspecified), the Control came out at 81% in assay [11]; 91% in [12]; 86% in [13]; 3% in assay [14]; 6% in [5].
As for `O=C(O)CC(O)(CSCCCCCCc1ccccc1)C(=O)O` (stereo unspecified), the results for the Ki in [6] and in assay [15] were 710 µM and 320 µM, respectively.
For the molecule `O=C(O)C[C@@](O)(C(=O)O)[C@H](O)C(=O)O`, the Control in assay [16] came out at 79%; in assay [17] it was 104%; in assay [11] it was 100%; in [18] it was 40%; in assay [19], 110%; in assay [5], 87%. In [20], this molecule displayed a Control of 103%. Besides, the “Cholesterol synthesis (% of vehicle control)” value in assay [3] was found to be 15%. Further, the “Fatty acid synthesis (% of vehicle control)” value in assay [4] came to 57%.
`COC(=O)CC(CSCCCCCCc1ccc(Cl)cc1Cl)C(=O)OC` (stereo unspecified): the Control is 96% in assay [12], 91% in [13], 78% in assay [21] and 105% in [22].
Consider `O=C(O)CC(O)(CSCCCCCCc1ccc(Cl)cc1Cl)C(=O)O` (stereo unspecified), for which the Ki in assay [6] came out at 3.3 µM. Moreover, the Control in assay [23] turned out to be 107%; in [1], 100%; in [24], 116%.

The values above are taken from ChEMBL document CHEMBL1129688, “ATP-citrate lyase as a target for hypolipidemic intervention. Design and synthesis of 2-substituted butanedioic acids as novel, potent inhibitors of the enzyme” (J Med Chem, 1996).
